Where “and” joins values, the source holds several entries; their conditions need not be identical. Equal entries are not always repeated.
How the values were obtained:
Adenosine receptor A2a = Adenosine receptor A2a (Homo sapiens, UniProt P29274); test: Displacement of [3H]ZM-241385 from human adenosine A2A receptor expressed in CHO cells; assay type: cell-based
How it was run: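 Competition binding at cloned human receptors: [3H]DPCPX for A1 and A2B, [3H]ZM241385 for A2A, [3H]NECA for A3. Screening compounds are reported as % radioligand displacement at one concentration. SEM below 10%.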

Adenosine receptor A2b = molecular target: T1, Adenosine receptor A2b (Homo sapiens, UniProt P29275); test: Displacement of [3H]DPCPX from human adenosine A2B receptor expressed in HEK293 cells; assay type: cell-based
T1 sequence (P29275 whole entry): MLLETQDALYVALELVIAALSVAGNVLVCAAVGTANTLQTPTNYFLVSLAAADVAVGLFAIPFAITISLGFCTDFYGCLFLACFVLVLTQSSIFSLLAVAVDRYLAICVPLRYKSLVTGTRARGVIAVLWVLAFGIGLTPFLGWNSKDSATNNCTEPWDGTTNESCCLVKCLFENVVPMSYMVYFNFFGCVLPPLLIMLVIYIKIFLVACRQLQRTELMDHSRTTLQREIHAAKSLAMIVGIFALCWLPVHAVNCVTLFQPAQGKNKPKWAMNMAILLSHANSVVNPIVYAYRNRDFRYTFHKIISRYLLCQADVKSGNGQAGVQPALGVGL

Homo sapiens = species on record: Homo sapiens; test: Selectivity index, ratio for human adenosine A2A receptor to human adenosine A2B receptor

Sequence of Adenosine receptor A2a (P29274 whole entry): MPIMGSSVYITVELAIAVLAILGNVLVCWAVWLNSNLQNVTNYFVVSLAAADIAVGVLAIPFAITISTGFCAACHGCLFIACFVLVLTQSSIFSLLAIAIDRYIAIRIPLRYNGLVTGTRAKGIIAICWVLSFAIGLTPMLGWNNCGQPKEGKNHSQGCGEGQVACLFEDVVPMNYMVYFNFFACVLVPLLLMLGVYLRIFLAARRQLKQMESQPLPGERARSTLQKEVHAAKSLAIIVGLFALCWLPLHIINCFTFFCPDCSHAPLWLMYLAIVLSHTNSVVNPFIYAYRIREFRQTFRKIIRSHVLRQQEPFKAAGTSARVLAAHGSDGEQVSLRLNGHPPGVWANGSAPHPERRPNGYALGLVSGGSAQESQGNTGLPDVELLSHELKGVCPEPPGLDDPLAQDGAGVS

Compound | Ki (Adenosine receptor A2a) | Ki (Adenosine receptor A2b; read-out: Log Ki (converted)) | Ratio (Homo sapiens) | Ki (Adenosine receptor A2b; read-out: Ki)
CCCn1c(=O)c2[nH]c(-c3ccc(OC(C)C(=O)N4CCc5ccccc5C4)cc3)cc2n(CCC)c1=O (stereo not drawn) | 158 nM | 4.68 nM | 33.9 | 
CCCn1c(=O)c2[nH]c(-c3ccc(OCC(=O)N4CCN(c5cccc(Cl)c5)CC4)cc3)cc2n(CCC)c1=O | 115 nM |  | 75.9 | 1.5 nM
Cn1c(=O)c2[nH]c(-c3ccc(OCC(=O)N4CCC(C(=O)c5ccc(F)cc5)CC4)cc3)cc2n(C)c1=O | 302 nM | 11.2 nM | 26.9 | 
Cn1c(=O)c2[nH]c(-c3ccc(OCC(=O)N4CCN(c5nc6cc(Cl)ccc6s5)CC4)cc3)cc2n(C)c1=O | 182 nM | 3.63 nM | 50.1 | 
CCCn1c(=O)n(C)c(=O)c2[nH]c(-c3ccc(OCC(=O)N4CCc5ccccc5C4)cc3)cc21 | 209 nM and 1000 nM | 14.5 nM and 7.24 nM |  | 
CCCn1c(=O)c2[nH]c(-c3ccc(OCC(=O)N4CCC(c5ccccc5)(c5ccccc5)CC4)cc3)cc2n(CCC)c1=O | 1050 nM | 21.4 nM | 40.7 | 
Cn1c(=O)c2[nH]c(-c3ccc(OCC(=O)N4CCN(c5ccc(C#N)cc5)CC4)cc3)cc2n(C)c1=O | 355 nM | 6.31 nM | 56 | 
CCCn1c(=O)c2[nH]c(-c3ccc(OC(C)C(=O)N4CCN(c5ccccc5)CC4)cc3)cc2n(CCC)c1=O (stereo not drawn) | 240 nM | 6.61 nM | 36.3 | 
CCCn1c(=O)n(C)c(=O)c2[nH]c(-c3ccc(OCC(=O)N4CCN(c5ccccc5)CC4)cc3)cc21 | 708 nM | 25.7 nM | 27.5 | 
CCCn1c(=O)n(C)c(=O)c2[nH]c(-c3ccc(OCC(=O)N4CCN(c5cccc(Cl)c5)CC4)cc3)cc21 | 479 nM | 6.03 nM | 79 | 
Cn1c(=O)c2[nH]c(-c3ccc(OCC(=O)N4CCN(Cc5ccccc5)CC4)cc3)cc2n(C)c1=O | 1550 nM | 53.7 nM | 28.8 | 
CCn1c(=O)c2[nH]c(-c3ccc(OCC(=O)N4CCN(c5ccccc5)CC4)cc3)cc2n(CC)c1=O | 692 nM | 25.7 nM | 26.9 | 
Cc1ccc(N2CCN(C(=O)C(C)Oc3ccc(-c4cc5c([nH]4)c(=O)n(C)c(=O)n5C)cc3)CC2)cc1 (stereo not drawn) | 389 nM |  | 213 | 2 nM
COc1cc(-c2cc3c([nH]2)c(=O)n(C)c(=O)n3C)ccc1OCC(=O)N1CCN(c2ccccc2)CC1 | 1450 nM | 57.5 nM | 25.1 | 
CCCn1c(=O)c2[nH]c(-c3ccc(OCC(=O)N4CCC(O)(c5ccccc5)CC4)cc3)cc2n(CCC)c1=O | 1150 nM | 13.5 nM | 85.1 | 
Cn1c(=O)c2[nH]c(-c3ccc(OCC(=O)N4CCN(c5ccccc5Cl)CC4)cc3)cc2n(C)c1=O | 355 nM | 6.31 nM | 56 | 
CCCn1c(=O)c2[nH]c(-c3ccc(OCC(=O)N4CCN(C(=O)OCc5ccccc5)CC4)cc3)cc2n(CCC)c1=O | 151 nM | 38.9 nM | 3.9 | 
CCCn1c(=O)c2[nH]c(-c3ccc(OCC(=O)N4CCN(c5ccccc5Cl)CC4)cc3)cc2n(CCC)c1=O | 38 nM | 6.92 nM | 5.5 | 
Cn1c(=O)c2[nH]c(-c3ccc(OC(C)(C)C(=O)N4CCN(c5ccccc5)CC4)cc3)cc2n(C)c1=O | 174 nM | 31.6 nM | 5.49 | 
COc1ccccc1N1CCN(C(=O)COc2ccc(-c3cc4c([nH]3)c(=O)n(C)c(=O)n4C)cc2)CC1 | 2340 nM | 51.3 nM | 45.7 | 
CCCn1c(=O)c2[nH]c(-c3ccc(OCC(=O)N4CCN(c5nc6ccc(Cl)cc6s5)CC4)cc3)cc2n(CCC)c1=O | 813 nM | 10.5 nM | 77.6 | 
Cn1c(=O)c2[nH]c(-c3ccc(OCC(=O)N4CCN(c5ccc(Br)cc5)CC4)cc3)cc2n(C)c1=O | 115 nM | 3.47 nM | 33.1 | 

Compound | Ki (Adenosine receptor A2a) | Ki (Adenosine receptor A2b; read-out: Log Ki (converted)) | Ratio (Homo sapiens) | Ki (Adenosine receptor A2b; read-out: Ki)
CCCn1c(=O)c2[nH]c(-c3ccc(OCC(=O)N4CCN(C(=O)Oc5ccccc5)CC4)cc3)cc2n(CCC)c1=O | 155 nM | 20.4 nM | 7.6 | 
Cn1c(=O)c2[nH]c(-c3ccc(OCC(=O)N4CCN(c5ccc(Cl)cc5)CC4)cc3)cc2n(C)c1=O | 398 nM | 3.39 nM | 117 | 
CC(Oc1ccc(-c2cc3c([nH]2)c(=O)n(C)c(=O)n3C)cc1)C(=O)N1CCN(c2ccc(Br)cc2)CC1 (stereo not drawn) | 269 nM | 8.13 nM | 26 | 
Cn1c(=O)c2[nH]c(-c3ccc(OCC(=O)N4CCC(c5ccccc5)CC4)cc3)cc2n(C)c1=O | 794 nM | 12.3 nM | 64.6 | 
COCCn1c(=O)c2[nH]c(-c3ccc(OCC(=O)N4CCN(c5ccccc5)CC4)cc3)cc2n(CCOC)c1=O | 398 nM | 4.9 nM | 81 | 
CC(Oc1ccc(-c2cc3c([nH]2)c(=O)n(C)c(=O)n3C)cc1)C(=O)N1CCN(c2ccccc2Cl)CC1 (stereo not drawn) | 741 nM | 70.8 nM | 10.5 | 
CCCn1c(=O)n(C)c(=O)c2[nH]c(-c3ccc(OCC(=O)N4CCN(c5ccccc5Cl)CC4)cc3)cc21 | 1100 nM | 14.8 nM | 74.1 | 
CN1CCN(C(=O)COc2ccc(-c3cc4c([nH]3)c(=O)n(C)c(=O)n4C)cc2)CC1 | 794 nM | 174 nM | 4.05 | 
CCCn1c(=O)c2[nH]c(-c3ccc(OCC(=O)N4CCN(c5ccccc5)CC4)cc3)cc2n(CCC)c1=O | 162 nM | 4.79 nM | 33.8 | 
Cn1c(=O)c2[nH]c(-c3ccc(OCC(=O)N4CCN(c5cccc(Cl)c5)CC4)cc3)cc2n(C)c1=O | 155 nM |  | 55 | 3 nM
CCCn1c(=O)n(C)c(=O)c2[nH]c(-c3ccc(OCC(=O)N4CCC(c5ccc(OC)cc5)CC4)cc3)cc21 | 398 nM | 9.12 nM | 43.7 | 
CC(Oc1ccc(-c2cc3c([nH]2)c(=O)n(C)c(=O)n3C)cc1)C(=O)N1CCN(c2ccccc2)CC1 (stereo not drawn) | 355 nM | 20.4 nM | 17.4 | 
COc1ccc(C2CCN(C(=O)COc3ccc(-c4cc5c([nH]4)c(=O)n(C)c(=O)n5C)cc3OC)CC2)cc1 | 871 nM | 30.9 nM | 28.2 | 
CCCn1c(=O)c2[nH]c(-c3ccc(OCC(=O)N4CCN(c5ccccc5Cl)CC4)cc3)cc2n(C)c1=O | 224 nM | 69.2 nM | 3.2 | 
Cn1c(=O)c2[nH]c(-c3ccc(OCC(=O)N4CCN(c5ccccn5)CC4)cc3)cc2n(C)c1=O | 708 nM | 58.9 nM | 12 | 
CCCn1c(=O)c2[nH]c(-c3ccc(OCC(=O)N4CCN(c5ccc(C(F)(F)F)cc5)CC4)cc3)cc2n(CCC)c1=O | 174 nM | 4.17 nM | 41.7 | 
CCCn1c(=O)n(C)c(=O)c2[nH]c(-c3ccc(OCC(=O)N4CCC(c5ccccc5OC)CC4)cc3)cc21 | 407 nM | 6.17 nM | 66.1 | 
Cn1c(=O)c2[nH]c(-c3ccc(OCC(=O)N4CCN(c5ccc(C(F)(F)F)cc5)CC4)cc3)cc2n(C)c1=O | 132 nM | 4.17 nM | 31.6 | 
COc1cc(-c2cc3c([nH]2)c(=O)n(C)c(=O)n3C)ccc1OCC(=O)N1CCc2ccccc2C1 | 6760 nM | 170 nM | 39 | 
CCCn1c(=O)c2[nH]c(-c3ccc(OCC(=O)N4CCC(c5ccccc5)CC4)cc3)cc2n(CCC)c1=O | 589 nM | 20.9 nM | 28.2 | 
O=C(COc1ccc(-c2cc3c([nH]2)c(=O)n(CC2CC2)c(=O)n3CC2CC2)cc1)N1CCN(c2ccccc2)CC1 | 49 nM | 11.7 nM | 4.2 | 

— ChEMBL document CHEMBL1143979, “1-, 3- and 8-substituted-9-deazaxanthines as potent and selective antagonists at the human A2B adenosine receptor” (Bioorg Med Chem, 2008)
